The IC50 is the concentration that gives 50% inhibition. A low value points to greater potency.

One test deals with Glutamate NMDA receptor. The test can be described thus: Inhibition of [3H]MK-801 binding to the PCP receptor site in guinea pig brain homogenate. Format: tissue-based.
The nature of test [1]: In vitro neuroprotection against glutamate-induced toxicity at 5 uM using rat hippocampal cell cultures at 1000 uM of glutamate. Format: functional, Hippocampus. An outline of the steps:
(§1)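 Dissociated hippocampal cultures from 1–3 day postnatal Sprague–Dawley rats, papain-dissociated and treated with 5 μM cytosine arabinoside. Blind, coded test. In HEPES-buffered salt solution (pH 7.4, 32–34 °C), cultures got a 5 min preincubation with 1 μM glycine plus compound, then 5 min with glycine, compound and glutamate. Next day, 0.4% Trypan Blue; surviving cells in the grid were counted by phase contrast and expressed as % of highest count.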

A short description of test [2]: In vitro neuroprotection against glutamate-induced toxicity at 5 uM using rat hippocampal cell cultures at 10 uM of glutamate. Format: functional, Hippocampus. An outline of the steps: as §1
A short description of test [3]: In vitro neuroprotection against glutamate-induced toxicity at 5 uM using rat hippocampal cell cultures at 300 uM of glutamate. The format is functional, Hippocampus. An outline of the steps: as §1
Test [4] can be described thus: In vitro neuroprotection against glutamate-induced toxicity at 5 uM using rat hippocampal cell cultures at 3 uM of glutamate. Format: functional, Hippocampus. The method in brief: as §1
A short description of test [5]: In vitro neuroprotection against glutamate-induced toxicity at 5 uM using rat hippocampal cell cultures at 30 uM of glutamate. The format is functional, Hippocampus. The method in brief:
as §1

The nature of test [6]: In vitro neuroprotection against glutamate-induced toxicity at 5 uM using rat hippocampal cell cultures at 100 uM of glutamate. Format: functional, Hippocampus. The method in brief: as §1
Test [7] can be described thus: In vitro neuroprotection against glutamate-induced toxicity at 5 uM using rat hippocampal cell cultures at 0 uM of glutamate. Format: functional, Hippocampus. An outline of the steps:
as §1

A short description of test [8]: In vitro neuroprotection against glutamate-induced toxicity at 10 uM using rat hippocampal cell cultures at 300 uM of glutamate. The format is functional, Hippocampus. An outline of the steps:
as §1

Test [9] can be described thus: In vitro neuroprotection against glutamate-induced toxicity at 10 uM using rat hippocampal cell cultures at 3 uM of glutamate. Format: functional, Hippocampus. An outline of the steps:
as §1

Test [10] is described as follows: In vitro neuroprotection against glutamate-induced toxicity at 10 uM using rat hippocampal cell cultures at 0 uM of glutamate. The format is functional, Hippocampus. An outline of the steps:
as §1

Test [11] in a line: In vitro neuroprotection against glutamate-induced toxicity at 10 uM using rat hippocampal cell cultures at 100 uM of glutamate. The format is functional, Hippocampus. An outline of the steps:
as §1

Test [12] in a line: In vitro neuroprotection against glutamate-induced toxicity at 10 uM using rat hippocampal cell cultures at 1000 uM of glutamate. Format: functional, Hippocampus. An outline of the steps: as §1
Test [13] in a line: In vitro neuroprotection against glutamate-induced toxicity at 10 uM using rat hippocampal cell cultures at 10 uM of glutamate. Format: functional, Hippocampus. An outline of the steps: as §1
Test [14] is described as follows: In vitro neuroprotection against glutamate-induced toxicity at 10 uM using rat hippocampal cell cultures at 30 uM of glutamate. Format: functional, Hippocampus. An outline of the steps:
as §1

Values joined by “and” are separate entries in the source; they are usually repeats but may differ in a detail not shown here. Equal entries are not always repeated.

In turn, `COc1ccc2c(c1)C1CN(C)C2Cc2ccc(Br)cc21` (stereo not given) came in with an IC50 on Glutamate NMDA receptor of 0.643 µM.
`CC12CNC(Cc3ccccc31)c1ccccc12` (stereo not given) showed a concentration for half-maximal inhibition (IC50) on Glutamate NMDA receptor of 0.119 µM.
The molecule `Nc1ccc2c(c1)C1CNC(C2)c2ccccc21` (stereo not given) showed a half-inhibitory concentration (IC50) on Glutamate NMDA receptor of 0.486 µM. Compared with the last molecule, the IC50 is about 4.1-fold higher.
`Cc1ccc2c(c1)C1CNC(C2)c2ccccc21` (stereo not given): the concentration for half-maximal inhibition (IC50) at Glutamate NMDA receptor amounted to 0.108 µM. This IC50 lies about 4.5-fold lower than the previous one.
On the same count and under the same terms, next, `c1ccc(CN2CC3c4ccccc4CC2c2ccccc23)nc1` (stereo not given): > 10 µM; `O=[N+]([O-])c1ccc2c(c1)C1CNC(C2)c2ccccc21` (stereo not given): 4.3 µM; `COc1ccc2c(c1)C1CNC2Cc2ccc(Cl)cc21` (stereo not given): 0.113 µM.
Take `CC(=O)N1CC2c3cc([N+](=O)[O-])ccc3CC1c1ccccc12` (stereo not given): at Glutamate NMDA receptor, the IC50 is > 10 µM.
Regarding `COc1ccc2c(c1)C1CNC(C2)c2ccccc21` (stereo not given), the concentration for half-maximal inhibition (IC50) on Glutamate NMDA receptor is 0.168 µM.
On the same count and under the same terms, the result for `Brc1ccc2c(c1)C1CNC(C2)c2ccccc21` (stereo not given) reads 0.0517 µM; that for `CN1CC2c3cc(Br)ccc3CC1c1ccccc12` (stereo not given), 1.04 µM; that for `COc1ccc2c(c1)C1CNC2Cc2ccc(Br)cc21` (stereo not given), 0.114 µM.
On the same count and under the same terms, next, `Ic1ccc2c(c1)C1CNC(C2)c2ccccc21` (stereo not given): 0.16 µM; `[N-]=[N+]=Nc1ccc2c(c1)C1CNC(C2)c2ccccc21` (stereo not given): 0.5 µM; `CN(C)CCCN1CC2c3ccccc3CC1c1ccccc12` (stereo not given): 12 µM.
Still for that read-out and setting: the result for `Clc1ccc2c(c1)C1CNC2Cc2ccccc21` (stereo not given) reads 0.69 µM.
With `CC(C)N1CC2c3ccccc3CC1c1ccccc12` (stereo not given), the concentration for half-maximal inhibition (IC50) at Glutamate NMDA receptor was found to be 1.88 µM.
`c1ccc(-c2ccc3c(c2)C2CNC(C3)c3ccccc32)cc1` (stereo not given) displayed a concentration for half-maximal inhibition (IC50) on Glutamate NMDA receptor of 0.421 µM.
The same measure, in the same setting: the result for `COc1ccc2c(c1)C1CNC2Cc2ccccc21` (stereo not given) reads 0.332 µM; that for `Fc1ccc2c(c1)C1CNC(C2)c2ccc(F)cc21` (stereo not given), 0.0512 µM.
On the same count and under the same terms, next, `CC(=O)N1CC2c3ccccc3CC1c1ccccc12` (stereo not given): > 10 µM.
In the case of `c1ccc2c(c1)CC1NCC2c2ccccc21` (racemic), the Neuroprotection is on record as 25.5% in [1]; 76.6% in test [2]; 39.9% in test [3]; 85.3% in test [4]; 71.5% in [5]; 61.3% in [6]. In test [7], this molecule came in with a Neuroprotection of 99.1%.
Regarding `c1ccc2c(c1)CC1NCC2c2ccccc21` (single isomer, unassigned; (+)), the Neuroprotection in test [1] is 40.5%; in test [2] it was 76.3%; in test [3], 57.2%; in [4], 68.8%; in test [5] it was 73.3%; in test [6], 73.9%. Also, the Neuroprotection in [7] was 93.6%. The concentration for half-maximal inhibition (IC50) at Glutamate NMDA receptor is 0.0376 µM and 0.0042 µM.
Regarding `Fc1ccc2c(c1)C1CNC(C2)c2ccccc21` (single isomer, unassigned; (+)), the IC50 at Glutamate NMDA receptor is 0.0155 µM.
In the case of `CN1CC2c3ccccc3CC1c1ccccc12` (single isomer, unassigned; (+)), the Neuroprotection was found to be 56.6% in test [8]; 23.3% in test [1]; 65% in test [2]; 93.6% in test [9]; 58.7% in test [3]; 97.8% in test [10]. In addition, the Neuroprotection in [11] was found to be 84%; in [4] it was 74.7%; in test [5], 62.7%; in test [6] it was 59.9%; in test [12], 53.3%; in test [13], 90%. The results for the Neuroprotection in test [14] and in test [7] were 92.1% and 91%, respectively. This molecule showed a 50% inhibitory concentration (IC50) at Glutamate NMDA receptor of 0.826 µM.
In turn, `Fc1ccc2c(c1)C1CNC(C2)c2ccccc21` (single isomer, unassigned; (-)) displayed an IC50 on Glutamate NMDA receptor of 0.531 µM.
`c1ccc2c(c1)CC1NCC2c2ccccc21` (stereo in doubt; 3) came in with a half-inhibitory concentration (IC50) at Glutamate NMDA receptor of 0.0594 µM.
Same read-out and setting: next, `Clc1ccc2c(c1)C1CNC(C2)c2ccccc21` (stereo in doubt; 13c): 0.0713 µM.
Same read-out and setting: next, `Fc1ccc2c(c1)C1CNC(C2)c2ccccc21` (stereo in doubt; 13e): 0.0294 µM; `Clc1ccc2c(c1)C1CNC(C2)c2ccccc21` (stereo in doubt; (+)-13c): 0.0321 µM.
On the same count and under the same terms, next, `Clc1ccc2c(c1)C1CNC(C2)c2ccccc21` (stereo in doubt; (-)-13c): 0.931 µM.
In the case of `C[C@]12N[C@H](Cc3ccccc31)c1ccccc12` [DIZOCILPINE], the Neuroprotection in [1] came out at 88.4%; in test [2] it was 94.7%; in test [3], 90.3%; in test [4] it was 98.3%; in test [5], 95.5%; in [6], 93.9%. Also, the Neuroprotection in test [7] came to 97.5%.
